Laboratory results reported in ChEMBL document CHEMBL1687712, “Antiviral effects of lamivudine, emtricitabine, adefovir dipivoxil, and tenofovir disoproxil fumarate administered orally alone and in combination to woodchucks with chronic woodchuck hepatitis virus infection” (Antimicrob Agents Chemother, 2008).
Active and inactive are the calls of the source. No cut-off for these calls is given here.

Assays:
[1] = test system: Woodchuck hepatitis virus; assay: Antiviral activity against Woodchuck hepatitis virus infected in woodchuck assessed as reduction of viral RNA level per ug of total cell DNA at 15 mg/kg, po qd for 48 weeks measured on 60th week (reference value: 27 pg); assay type: functional
In short: (§1)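 Chronic WHV-carrier woodchucks, 5 per group, 15 mg/kg/day oral once daily for 48 weeks in liquid diet. Needle liver biopsies were snap-frozen in liquid nitrogen and stored at −70°C. Hepatic WHV DNA replicative intermediates were quantified by Southern blot (pg/μg total cell DNA) and WHV RNA by Northern blot; group means ± SD were compared with pretreatment and placebo.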

[2] = test system: Woodchuck hepatitis virus; assay: Antiviral activity against Woodchuck hepatitis virus infected in woodchuck assessed as reduction of viral antigen level in serum at 15 mg/kg, po qd for 48 weeks measured on 60th week (reference value: 3.3 +/- 1.6 log10 ng/ml); assay type: functional
[3] = test system: Marmota monax; assay: Toxicity in Woodchuck hepatitis virus infected woodchuck assessed as effect on hematological parameters at 15 mg/kg, po qd for 48 weeks measured up to 60 weeks; assay type: organism-based; parameters: dose 15 mg/kg, route oral; conditions: in vivo
In short: (§2)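 Chronic WHV-carrier woodchucks, 5 per group, were dosed orally once daily in liquid diet for 48 weeks, with a placebo diet-only group. Body weights were monitored. Complete blood counts were taken 2 weeks pretreatment, at weeks 12, 36 and 48 of treatment, and 12 weeks after withdrawal. Values were compared with placebo controls.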

[4] = test system: Woodchuck hepatitis virus; assay: Antiviral activity against Woodchuck hepatitis virus infected in woodchuck assessed as reduction of viral antigen positive hepatocytes at 15 mg/kg, po qd measured on 36th week on 48 weeks study (reference value: 41 +/- 25 %); assay type: functional, Hepatocyte; parameters: scale not given: the % may be the effect or the level left
In short: (§3)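 Chronic WHV-carrier woodchucks, 5 per group, 15 mg/kg/day oral once daily for 48 weeks in liquid diet. Liver biopsies were taken at pretreatment, weeks 12, 36, 48 and week 60. Percentage of hepatocytes positive for WHcAg was given as group mean ± SD and compared with pretreatment and placebo.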

[5] = test system: Woodchuck hepatitis virus; assay: Antiviral activity against Woodchuck hepatitis virus infected in woodchuck assessed as reduction of viral DNA replicative intermediate level per ug of total cell DNA at 15 mg/kg, po qd measured on 12th week on 48 weeks study (reference value: 1495 +/- 890 pg); assay type: functional; in short: as §1
[6] = test system: Woodchuck hepatitis virus; assay: Antiviral activity against Woodchuck hepatitis virus infected in woodchuck assessed as reduction of viral RNA level per ug of total cell DNA at 15 mg/kg, po qd measured on 12th week on 48 weeks study (reference value: 46 +/- 25 pg); assay type: functional; in short: as §1
[7] = test system: Woodchuck hepatitis virus; assay: Antiviral activity against Woodchuck hepatitis virus infected in woodchuck assessed as frequency of hepatocytes expressing viral antigen at 15 mg/kg, po qd measured on 12th week on 48 weeks study; assay type: functional, Hepatocyte
In short: (§4)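 Chronic WHV-carrier woodchucks, 5 per group, given 15 mg/kg/day orally once daily for 48 weeks in liquid diet; placebo is diet alone. Liver biopsies at pretreatment, weeks 12, 36, 48 and 12 weeks after withdrawal. Cytoplasmic WHsAg staining scored 0–4: 1 ≤1%, 2 ≤2%, 3 ≤5%, 4 ≥10% of hepatocytes.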

[8] = test system: Woodchuck hepatitis virus; assay: Antiviral activity against Woodchuck hepatitis virus infected in woodchuck assessed as frequency of hepatocytes expressing viral antigen at 15 mg/kg, po qd for 48 weeks; assay type: functional, Hepatocyte; in short: as §4
[9] = test system: Woodchuck hepatitis virus; assay: Antiviral activity against Woodchuck hepatitis virus infected in woodchuck assessed as reduction of viral RNA level per ug of total cell DNA at 15 mg/kg, po qd for 48 weeks (reference value: 34 +/- 20 pg); assay type: functional; in short: as §1
[10] = test system: Woodchuck hepatitis virus; assay: Antiviral activity against Woodchuck hepatitis virus infected in woodchuck assessed as reduction of viral antigen level in serum at 15 mg/kg, po qd for 48 weeks (reference value: 3.8 +/- 1.3 log10 ng/ml); assay type: functional
[11] = test system: Marmota monax; assay: Toxicity in Woodchuck hepatitis virus infected woodchuck assessed as increase of liver alkaline phosphatase activity at 15 mg/kg, po qd for 48 weeks; assay type: organism-based; parameters: dose 15 mg/kg, route oral; conditions: in vivo, 8064 h
In short: (§5)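 Woodchucks chronically infected with WHV, 5 per group, received oral drug once daily in liquid diet for 48 weeks; placebo got diet only. Serum chemistry (GGT, ALP, ALT, AST, SDH, among others) was run 2 weeks pretreatment, at week 0, every other week to week 12, then monthly to week 48. Sampling continued at 2, 4, 6, 8 and 12 weeks post-treatment.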

[12] = test system: Woodchuck hepatitis virus; assay: Antiviral activity against Woodchuck hepatitis virus infected in woodchuck assessed as reduction of viral antigen positive hepatocytes at 15 mg/kg, po qd for 48 weeks study (reference value: 35 +/- 27 %); assay type: functional, Hepatocyte; parameters: scale not given: the % may be the effect or the level left; in short: as §3
[13] = test system: Woodchuck hepatitis virus; assay: Antiviral activity against Woodchuck hepatitis virus infected in woodchuck assessed as reduction of viral antigen positive hepatocytes at 15 mg/kg, po qd measured on 12th week on 48 weeks study (reference value: 55 +/- 32 %); assay type: functional, Hepatocyte; parameters: scale not given: the % may be the effect or the level left; in short: as §3
[14] = test system: Woodchuck hepatitis virus; assay: Antiviral activity against Woodchuck hepatitis virus infected in woodchuck assessed as reduction of viral DNA replicative intermediate level per ug of total cell DNA at 15 mg/kg, po qd for 48 weeks measured on 60th week (reference value: 979 pg); assay type: functional; in short: as §1
[15] = test system: Marmota monax; assay: Toxicity in Woodchuck hepatitis virus infected woodchuck assessed as increase of liver alanine aminotransferase activity at 15 mg/kg, po qd for 48 weeks; assay type: organism-based; parameters: dose 15 mg/kg, route oral; conditions: in vivo, 8064 h; in short: as §5
[16] = test system: Marmota monax; assay: Toxicity in Woodchuck hepatitis virus infected woodchuck assessed as increase of serum gamma-glutamyltransferase activity at 15 mg/kg, po qd for 48 weeks; assay type: organism-based; parameters: dose 15 mg/kg, route oral; conditions: in vivo, 8064 h; in short: as §5
[17] = test system: Marmota monax; assay: Toxicity in Woodchuck hepatitis virus infected woodchuck assessed as increase of liver alanine aminotransferase activity at 15 mg/kg, po qd measured on 4 to 24 weeks on 48 week study; assay type: organism-based; parameters: dose 15 mg/kg, route oral; conditions: in vivo; in short: as §5
[18] = test system: Woodchuck hepatitis virus; assay: Antiviral activity against Woodchuck hepatitis virus infected in woodchuck assessed as reduction of viral antigen level in serum at 15 mg/kg, po qd measured on 36th week on 48 weeks study (reference value: 3.8 +/- 1.3 log10 ng/ml); assay type: functional
[19] = test system: Marmota monax; assay: Toxicity in Woodchuck hepatitis virus infected woodchuck assessed as increase of liver sorbitol dehydrogenase activity at 15 mg/kg, po qd measured on 28 to 48 weeks on 48 week study; assay type: organism-based; parameters: dose 15 mg/kg, route oral; conditions: in vivo; in short: as §5
[20] = test system: Woodchuck hepatitis virus; assay: Antiviral activity against Woodchuck hepatitis virus infected in woodchuck assessed as reduction of viral DNA replicative intermediate level per ug of total cell DNA at 15 mg/kg, po qd measured on 36th week on 48 weeks study (reference value: 1132 +/- 738 pg); assay type: functional; in short: as §1
[21] = test system: Woodchuck hepatitis virus; assay: Antiviral activity against Woodchuck hepatitis virus infected in woodchuck assessed as reduction of viral antigen level in serum at 15 mg/kg, po qd measured on 12th week on 48 weeks study (reference value: 4.3 +/- 1.5 log10 ng/ml); assay type: functional
[22] = test system: Woodchuck hepatitis virus; assay: Antiviral activity against Woodchuck hepatitis virus infected in woodchuck assessed as reduction of viral DNA replicative intermediate level per ug of total cell DNA at 15 mg/kg, po qd for 48 weeks (reference value: 995 +/- 736 pg); assay type: functional; in short: as §1
[23] = test system: Woodchuck hepatitis virus; assay: Antiviral activity against Woodchuck hepatitis virus infected in woodchuck assessed as frequency of hepatocytes expressing viral antigen at 15 mg/kg, po qd for 48 weeks measured on 60th week; assay type: functional, Hepatocyte; in short: as §4
[24] = test system: Marmota monax; assay: Toxicity in Woodchuck hepatitis virus infected woodchuck assessed as change in body weight at 15 mg/kg, po qd for 48 weeks measured up to 60 weeks; assay type: organism-based; parameters: dose 15 mg/kg, route oral; conditions: in vivo; in short: as §2
[25] = test system: Woodchuck hepatitis virus; assay: Antiviral activity against Woodchuck hepatitis virus infected in woodchuck assessed as reduction of viral antigen positive hepatocytes at 15 mg/kg, po qd for 48 weeks measured on 60th week (reference value: 26 %); assay type: functional, Hepatocyte; parameters: scale not given: the % may be the effect or the level left; in short: as §3
[26] = test system: Woodchuck hepatitis virus; assay: Antiviral activity against Woodchuck hepatitis virus infected in woodchuck assessed as frequency of hepatocytes expressing viral antigen at 15 mg/kg, po qd measured on 36th week on 48 weeks study; assay type: functional, Hepatocyte; in short: as §4
[27] = test system: Woodchuck hepatitis virus; assay: Antiviral activity against Woodchuck hepatitis virus infected in woodchuck assessed as reduction of viral RNA level per ug of total cell DNA at 15 mg/kg, po qd measured on 36th week on 48 weeks study (reference value: 33 +/- 21 pg); assay type: functional; in short: as §1
[28] = test system: Woodchuck hepatitis virus; assay: Antiviral activity against Woodchuck hepatitis virus infected in woodchuck assessed as absent of lesion in portal hepatitis at 15 mg/kg, po qd measured on 12th week on 48 weeks study; assay type: functional, organism-based; parameters: dose 15 mg/kg
In short: (§6)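 Adult chronic WHV-carrier woodchucks (neonatally inoculated), 5 per group, given drug once daily by dose syringe in semisynthetic liquid diet, for 48 weeks; placebo got diet alone. Ultrasound-guided needle liver biopsies under ketamine/xylazine anesthesia at pretreatment, weeks 12, 36, 48 and 12 weeks post-withdrawal. Biopsies were formalin-fixed, paraffin-embedded and H&E stained. Portal and lobular hepatitis were graded 0 (absent) to 4 (most severe).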

[29] = test system: Marmota monax; assay: Toxicity in Woodchuck hepatitis virus infected woodchuck assessed as increase of liver aspartate aminotransferase activity at 15 mg/kg, po qd for 48 weeks; assay type: organism-based; parameters: dose 15 mg/kg, route oral; conditions: in vivo, 8064 h; in short: as §5
[30] = test system: Woodchuck hepatitis virus; assay: Antiviral activity against Woodchuck hepatitis virus infected in woodchuck assessed as absent of lesion in portal hepatitis at 15 mg/kg, po qd for 48 weeks; assay type: functional, organism-based; parameters: dose 15 mg/kg; in short: as §6
[31] = test system: Marmota monax; assay: Toxicity in Woodchuck hepatitis virus infected woodchuck assessed as increase of liver sorbitol dehydrogenase activity at 15 mg/kg, po qd measured on 4 to 24 weeks on 48 week study; assay type: organism-based; parameters: dose 15 mg/kg, route oral; conditions: in vivo; in short: as §5
[32] = test system: Woodchuck hepatitis virus; assay: Antiviral activity against Woodchuck hepatitis virus infected in woodchuck assessed as absent of lesion in lobular hepatitis at 15 mg/kg, po qd measured on 12th week on 48 weeks study; assay type: functional, organism-based; parameters: dose 15 mg/kg; in short: as §6

Row | Structure (SMILES) | Activity [1] [pg] | Activity [2] [log10ng/ml] | Activity [3] | Activity [4] [%] | Activity [5] [pg] | Activity [6] [pg] | Activity [7] [%] | Activity [8] [%] | Activity [9] [pg] | Activity [10] [log10ng/ml] | Activity [11] | Activity [12] [%] | Activity [13] [%] | Activity [14] [pg] | Activity [15] | Activity [16] | Activity [17] | Activity [18] [log10ng/ml] | Activity [19] | Activity [20] [pg] | further results
1 | Nc1nc(=O)n([C@@H]2CS[C@H](CO)O2)cc1F [EMTRICITABINE] | 48 | 4.7 | Non-toxic | 63 | 845 | 42 | 2 | 10 | 35 | 4.4 | Toxic | 40 | 47 | 1239 | Toxic | Toxic | Toxic | 4.5 | Toxic | 644 | Activity [21]: 4.5 log10ng/ml; Activity [22]: 428 pg; Activity [23]: 10%; Activity [24]: Non-toxic; Activity [25]: 64%; Activity [26]: 10%; Activity [27]: 43 pg; Activity [28]: Active; Activity [29]: Toxic; Activity [30]: Active; Activity [31]: Toxic
2 | Nc1ccn([C@@H]2CS[C@H](CO)O2)c(=O)n1 [LAMIVUDINE] | 46 | 4.6 | Non-toxic | 59 | 982 | 39 | 1 | 5 | 33 | 4.4 | Toxic | 36 | 39 | 1063 | Toxic | Toxic | Toxic | 5.2 | Toxic | 1133 | Activity [32]: Active; Activity [21]: 4.7 log10ng/ml; Activity [22]: 413 pg; Activity [23]: 5%; Activity [24]: Non-toxic; Activity [25]: 48%; Activity [26]: 5%; Activity [27]: 47 pg; Activity [28]: Active; Activity [29]: Toxic; Activity [31]: Toxic
